An excerpt weighted towards active compounds, which were near 2.6% of everything screened.
esBAF inh – Bmi1 luciferase reporter increase in mESCs, primary screen, esBAF inhibitor project, mouse ES cells, Bmi1 luciferase knock-in, single point; 24 h; 100% = twice the neutral-well signal; reporter increase, % at 12.5 µM; hit rate 2% among 350,000; in the data active = activation above about 40%; inconclusive = no clear call, values can overlap the other calls;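 also: 0% = median of the plate's neutral control wells and 100% = double that signal; a rise in the Bmi1 reporter signal indicates esBAF inhibition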
Wnt bcat act – Wnt/beta-catenin pathway activators, primary screen, cell-based, plate reader, single point; Wnt/beta-catenin reporter cell assay, activator; activation, % at 9.35 µM; hit rate 1.2% among 300,000; AID 743398, 2014; in the data active = activation above about 30%, passing the limit was not always enough; inconclusive = no clear call, values can overlap the other calls;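 also: 0% = neutral control wells and 100% = positive control wells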
Vif imaging – HIV Vif self-association inhibitors, primary screen, imaging, HEK293T, single point | hit rate 0.35% among 340,000 | HEK293T cells, Vif self-association by quenched fluorescence, 24 h | AID 602346, 2012 | inhibition, % at 7.49 µM; in the data active = inhibition above about 50%, passing the limit was not always enough; inconclusive = no clear call, values can overlap the other calls; inactive = below about 31%
MITF act – activators of MITF-driven TRPM1 promoter reporter, primary screen, cell-based, SK-MEL-5, luciferase, single point; SK-MEL-5 TRPM1-promoter luciferase, 24 h; % of positive control, neutral wells = 0; activation, % at 12.5 µM; hit rate 0.75% among 300,000; AID 588334, 2011;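 active = mean activation of at least 80% with every replicate also reaching 80%; inconclusive = mean reaches 80% but some replicate falls short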;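 also: 0% = neutral control wells and 100% = parthenolide positive control wells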
Xi reactivation – activators of inactive X chromosome reactivation, primary screen, imaging, XiGFP fibroblasts, GFP high-content imaging, set 2. AID 743238, 2013. XiGFP mouse fibroblasts, % GFP-positive cells imaging, 3 d; cells co-treated with 5-aza-dC sensitizer; scaled so ellipticine positive control = 100%. hit rate 0.055% among 360,000. activation, % at 7.58 µM;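 active = mean normalized replicate activation at least 10% and every replicate at or above 10%; inconclusive = only one of the two criteria met; inactive = mean below 10% and not all replicates reach 10%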;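 also: 0% = median of on-plate neutral control wells and 100% = ellipticine 6 µM median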
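System: 68-5-11 XiGFP fibroblast line; Timing: 3 days compound exposure; Compound dosing: one concentration, pinned; Benchmarks: positive control ellipticine, 6 µM final; Buffer or medium: DMEM containing 5-aza-dC.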
* marks the source's active call; other numbers are inactive results; ? = inconclusive; · = no result given.

SMILES	esBAF inh	Wnt bcat act	Vif imaging	MITF act	Xi reactivation
COc1ccc(C(=O)NC(=S)NC(C)C)cc1Br	62.7*	·	·	48.8	·
Cc1ccc2nc(SCC(=O)NCc3ccco3)c(C#N)cc2c1	18.2	59.2*	10.2	·	·
COc1cc(-c2cc(NC=O)c3ncc(-c4ccccc4)n3c2)cc(OC)c1OC	-5.6	-2.9	-2.8	·	-0.2
CCSc1nc2ccccc2n1CC(=O)OC	-7.7	0.5	-1.8	-0.5	·
Fc1ccc(-c2ccc(Nc3cccc(F)c3)nn2)cc1	52.5*	6.2	-7.6	69.2	0.2
CCN1CCN(c2cc(=O)n(-c3cc(Cl)ccc3C)c(=O)[nH]2)CC1	-9.1	·	57.6*	-5.1	·
Oc1ccc(C2C(c3ccccc3)=NN=C(c3ccc(Cl)cc3)N2O)c(O)c1 (stereo not drawn)	46.4*	2.7	·	19.4	0.0
CCOC(=O)c1c(-c2ccc(C)cc2)csc1NC(=S)NC(=O)c1ccccc1	-2.9	-16.2	-14.0	·	·
C[C@H]1CN([C@@H](C)CO)C(=O)c2cccc(NC(=O)CCCCCC(=O)Nc3ccccc3N)c2O[C@@H]1CN(C)Cc1ccc(-c2ccccc2)cc1	·	·	·	·	-0.4
Cc1noc(C)c1NC(=O)Nc1ccc2c(c1)C(=O)N([C@@H](C)CO)C[C@@H](C)[C@H](CN(C)C(=O)Nc1c(C)noc1C)O2	-0.7	·	·	·	-0.1
CCS(=O)(=O)Nc1ccc2c(c1)C(=O)N(C)C[C@H](OC)[C@@H](C)CN(CC1CCCC1)[C@@H](C)CO2	1.5	·	·	·	0.4
CCOc1ccc2oc(C(=O)Nc3ccc4c(c3)OCO4)c(C)c2c1	·	1.7	2.1	89.8*	0.0
O=C(CSc1ncccn1)Nc1ccccc1	5.4	·	2.0	4.0	·
O=C(NC(=S)Nc1ccc(N2CCCCC2)cc1)c1ccco1	31.5	27.9	-11.9	110.1*	·
CC(/C=N/NC(=O)c1sc(N)nc1C)=C\c1ccccc1	·	?	4.9	120.0*	0.1
O=C(Nc1ccccc1F)c1ccc(CSc2ncccn2)cc1	61.7*	10.5	8.3	75.7	0.0
CO[C@@H]1CN(C)C(=O)c2ccc(NC(C)=O)cc2OC[C@H](C)N(C(=O)C2CCCCC2)C[C@H]1C	1.4	·	·	·	-0.1
C[C@@H]1CN([C@@H](C)CO)C(=O)c2cc(NC(=O)c3ccncc3)ccc2O[C@@H](C)CCCCO[C@@H]1CN(C)C(=O)CCC(F)(F)F	-3.4	·	·	·	·
COc1cccc(-c2cn(CC[C@@H]3CC[C@@H](NC(C)=O)[C@H](CO)O3)nn2)c1	4.2	·	·	·	0.1
C[C@H]1CN([C@@H](C)CO)C(=O)c2cc(/C=C/c3ccccc3)cnc2O[C@@H]1CN(C)S(=O)(=O)c1cn(C)cn1	-0.9	·	·	·	0.5
CN1CCN(C(=O)C[C@@H]2CC[C@@H]3[C@@H](COc4ccc(NC(=O)c5cccs5)cc4C(=O)N3C)O2)CC1	·	·	·	·	0.0
COc1ccc(NC(=O)c2ccc3nccnc3c2)cc1	30.8	10.7	6.4	70.6	·
O=C(Cc1ccccn1)N[C@H]1CC[C@H](CCNC(=O)c2cc(Cl)cc(Cl)c2)O[C@@H]1CO	-4.2	·	·	·	0.0
CN(C(=O)COc1ncnc2ccccc12)C1CCCCC1	-0.5	-0.7	5.1	-2.1	0.0
Cc1cc(NC2CCCC2)n2nc(C)c(-c3ccccc3)c2n1	?	5.6	-6.1	100.1*	0.0
SMILES	esBAF inh	Wnt bcat act	Vif imaging	MITF act	Xi reactivation
O=C(C1CCC1)N1CC(=O)N2[C@H](CO)[C@@H](c3ccc(C#Cc4cccc(F)c4)cc3)[C@@H]2C1	·	·	·	·	0.1
COc1ccc(-c2cn(CC3CCCCC3)nn2)cc1	66.7*	18.2	-4.9	88.4*	0.1
Cc1ccnc(N2CCCC(C(=O)Nc3ccc(C)c(C)c3)C2)n1 (stereo not drawn)	12.2	7.0	-9.7	-13.4	0.0
COc1ccc(Nc2nc3ccccc3s2)cc1	·	·	6.9	66.2	0.0
Cc1cc2oc(=O)cc(CN(C)Cc3ccccc3)c2cc1C	48.4*	7.6	·	·	0.0
CN1CCN(C(=O)C[C@@H]2CC[C@@H]3[C@H](COc4ccc(NC(=O)c5ccc(F)c(F)c5)cc4C(=O)N3C)O2)CC1	-3.6	·	·	·	0.1
O=C(NC(=S)Nc1ccccc1)c1ccc(-c2ccccc2)cc1	62.2*	19.5	2.6	46.9	0.2
CCc1ccc(OCC(=O)O/N=C(\N)c2ccncc2)cc1	·	6.8	-10.1	72.8	0.1
C[C@@H]1CCCCO[C@@H](CN(C)Cc2ccc(C(=O)Nc3ccccc3N)cc2)[C@@H](C)CN([C@@H](C)CO)C(=O)c2cc(N(C)C)ccc2O1	·	·	·	·	-0.1
CC(=O)NC(NC(=S)Nc1ccc(N=Nc2ccccc2)cc1)C(Cl)(Cl)Cl (stereo not drawn)	10.9	47.4*	6.4	·	·
CO[C@@H]1CN(C)C(=O)c2ccc(NS(C)(=O)=O)cc2OC[C@@H](C)NC[C@H]1C	-0.4	·	·	·	0.2
C[C@H]1CCCCO[C@@H](CN(C)C(=O)c2ccccc2)[C@@H](C)CN([C@@H](C)CO)C(=O)c2cc(NS(C)(=O)=O)ccc2O1	0.6	·	·	·	-0.2
C[C@H]1CCC(=O)N(CCSc2ccc(Br)cc2)CC1	53.3*	28.3	-3.8	76.9	0.2
COc1ccc(N=Cc2sc(O)c3ccccc23)cc1	81.9*	34.5*	4.5	28.2	·
COCC(=O)Nc1ccc2c(c1)OC[C@@H](C)N(C(=O)NC(C)C)C[C@H](C)[C@@H](OC)CN(C)C2=O	-2.5	·	·	·	-0.3
Cc1ccsc1C1NC(=O)c2c(sc3c2CCCC3)N1 (stereo not drawn)	49.9*	·	2.0	51.8	·
Nc1nc2ccc(C(=O)Nc3ccccc3)cc2s1	50.8*	·	-3.9	32.7	·
S=C(c1ccc(-c2ccc(Cl)cc2)o1)N1CCCCC1	29.4	·	-11.2	82.8*	·
C[C@H]1CN([C@@H](C)CO)C(=O)c2cc(C3=CCCCC3)cnc2O[C@H]1CN(C)Cc1ccccc1F	0.3	·	·	·	1.1
Cc1ccc(NC(=O)c2ccc(OCC3CCCO3)cc2)cc1Cl (stereo not drawn)	78.3*	41.7*	-35.9	·	0.3
CCC(=O)N/N=C/c1ccc(-c2ccc([N+](=O)[O-])cc2)o1	6.0	-0.1	·	17.6	0.0
C=CCn1c(SCC(=O)N(CC)C2CCS(=O)(=O)C2)nc2sc3c(c2c1=O)CCC3 (stereo not drawn)	-1.4	-2.5	0.9	-8.4	136.8*
CN1C(=O)c2cc(NS(=O)(=O)c3ccccc3Cl)ccc2OC[C@H]2O[C@@H](CC(=O)O)CC[C@@H]21	0.2	·	·	·	-0.1
CC(NC(=O)Cc1cccs1)c1ccc2c(c1)OCO2 (stereo not drawn)	5.1	0.3	-15.4	4.3	·
CCOc1ccc(S(=O)(=O)NCc2ccccn2)cc1NC(=O)c1ccccc1	·	-3.7	54.1*	-34.2	1.3
O=C(O)c1ccc(COc2ccc3c(c2)CCC3)cc1	·	33.0*	9.2	24.5	-0.2
CC(C)NC(=O)Nc1ccc2c(c1)C(=O)N([C@@H](C)CO)C[C@H](C)[C@H](CN(C)C(=O)NC1CCCCC1)OCCCC[C@H](C)O2	·	·	·	·	0.1
CCc1cccc2cc3c(N)c(C(=O)Nc4ccc(S(=O)(=O)N5CCCC5)cc4)sc3nc12	·	-13.1	68.4*	7.0	89.2*

Screens deposited in PubChem BioAssay by Broad Institute.
